The record followed here is ChEMBL document CHEMBL1156101, “Discovery and optimization of potent and selective triazolopyridazine series of c-Met inhibitors” (Bioorg Med Chem Lett, 2009).

The target of data set [1] is T1, Cytochrome P450 3A4 (Homo sapiens, UniProt P08684). As to the kind of experiment: Inhibition of human CYP3A4. In kind it is ADME.
In data set [2] the target is T1, Cytochrome P450 3A4. As to the kind of experiment: Inhibition of human CYP3A4 in human liver microsomes preincubated with NADPH. The class given is ADME, Microsome. For orientation: Liver microsomes are a subcellular fraction often used to study metabolism.
Data set [3] has as its target Hepatocyte growth factor receptor (Homo sapiens, UniProt P08581). The data set is described as follows: Inhibition of c-Met by HTRF assay. On the technique in general: In TR-FRET formats the signal depends on donor and acceptor labels being close together.
A further data set concerns the target CYP3A4 (Homo sapiens, UniProt P08684). As to the kind of experiment: Selective ratio of human CYP3A4 IC50 to human CYP3A4 IC50 with pre-incubation. In kind it is ADME. The note with it: read-out: Ratio IC50.
The nature of data set [4]: AUC (0 to 24 hrs) in mouse at ED50, po. The class given is ADME, organism-based. Also on record: time < 24 hr, route oral. The note with it: plasma. The essentials: (§1)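 NIH3T3 cells transfected with human TPR-Met, implanted as xenograft in mice. Dosing by oral gavage once daily at 3, 10, 30 and 100 mg/kg for 22 days, starting 24 h after tumor cell implantation. Vehicle: 2% HMPC, 1% Tween in water pH 2.2 w/MSA. Tumor growth and body weight followed; n = 12 per group, mean ± standard error. AUC(0-24) taken at ED50 and ED90.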

A short description of data set [5]: AUC (0 to 24 hrs) in mouse at ED90, po. In kind it is ADME, organism-based. Also on record: time < 24 hr, route oral. The conditions noted are these: plasma. The essentials:
as §1

Data set [6] in a line: Intrinsic clearance in rat liver microsomes. The class given is ADME, Microsome. The gist of the method:
(§2)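 Intrinsic clearance was measured in vitro in rat, mouse and human liver microsomes.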

Data set [7] can be described thus: Intrinsic clearance in mouse liver microsomes. The class given is ADME, Microsome. The essentials: as §2
The nature of data set [8]: Intrinsic clearance in human liver microsomes. The class given is ADME, Microsome. The gist of the method: as §2
Data set [9] can be described thus: Plasma protein binding in rat at 5 ug/ml. In kind it is ADME, cell-free. The conditions noted are these: read-out: PPB (converted). The gist of the method: (§3)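 Plasma protein binding was measured by equilibrium dialysis at 5 µg/mL.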
The nature of data set [10]: Clearance in Sprague-Dawley rat at 0.25 mg/kg, iv in 20% hydroxypropyl beta-cyclodextrin in water pH 3.5 w/MSA vehicle. In kind it is ADME, organism-based. Also on record: dose 0.25 mg/kg, route intravenous. The note with it: in vivo. The essentials: (§4)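 Male Sprague-Dawley rats, n=3, dosed intravenously at 0.25 mg/kg in 20% hydroxypropyl beta-cyclodextrin in water (pH 3.5, adjusted with MSA). In the same study, a separate oral arm used 2 mg/kg in 2% HMPC/1% Tween in water (pH 2.2, HCl) to derive bioavailability.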

A short description of data set [11]: Volume of distribution at steady state in Sprague-Dawley rat at 0.25 mg/kg, iv in 20% hydroxypropyl beta-cyclodextrin in water pH 3.5 w/MSA vehicle. Also on record: dose 0.25 mg/kg, route intravenous. The note with it: in vivo, read-out: Vdss. In kind it is ADME, organism-based. The essentials:
(§5)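 Male Sprague-Dawley rats, n=3. Intravenous dosing at 0.25 mg/kg in DMSO or in 20% hydroxypropyl beta-cyclodextrin in water pH 3.5 w/MSA. Oral dosing at 2 mg/kg in 2% HMPC, 1% Tween in water pH 2.2 w/HCl.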

A short description of data set [12]: Half life in Sprague-Dawley rat at 0.25 mg/kg, iv in 20% hydroxypropyl beta-cyclodextrin in water pH 3.5 w/MSA vehicle. In kind it is ADME, organism-based. Also on record: dose 0.25 mg/kg, route intravenous. The note with it: in vivo. The gist of the method: as §4
Data set [13] in a line: AUC (0 to infinity) in Sprague-Dawley rat at 2 mg/kg, po. The class given is ADME, organism-based. The arrangement: time infinity, dose 2 mg/kg, route oral. The conditions noted are these: plasma. The essentials:
as §5

Data set [14] is described as follows: Oral bioavailability in Sprague-Dawley rat at 2 mg/kg. The class given is ADME, organism-based. The note with it: in vivo. The gist of the method: as §5
Data set [15] addresses Voltage-gated inwardly rectifying potassium channel KCNH2 (Homo sapiens, UniProt Q12809). As to the kind of experiment: Inhibition of human ERG.
A further data set deals with Heart. The data set is described as follows: Cardiotoxicity in rabbit heart assessed as electrocardiographic parameters up to 3 uM. In kind it is toxicity, tissue-based, Oryctolagus cuniculus.
For data set [16], the species on record is Mus musculus. As to the kind of experiment: Inhibition of HGF-induced c-Met phosphorylation in BALB/c mouse liver after 6 hrs by electrochemiluminescent assay. In kind it is functional. The gist of the method: (§6)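 Mice were given 30 mg/kg by oral gavage in 2% HMPC, 1% Tween in water pH 2.2 w/MSA, then challenged with HGF. HGF-induced c-Met phosphorylation in liver was quantified at several time points. Plasma and liver drug levels were measured alongside. n = 3, mean ± standard deviation.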

For data set [17], the species on record is Mus musculus. As to the kind of experiment: Inhibition of HGF-induced c-Met phosphorylation in BALB/c mouse plasma after 6 hrs by electrochemiluminescent assay. In kind it is functional. The essentials: as §6
Data set [18] relates to Mus musculus. The data set is described as follows: Inhibition of HGF-induced c-Met phosphorylation in BALB/c mouse liver at 30 mg/kg, po after 12 hrs by electrochemiluminescent assay. The class given is functional. The gist of the method:
as §6

The subject of a further data set is NIH3T3. As to the kind of experiment: Antitumor activity against TPR-Met expressing NIH/3T3 xenografted in mouse dosed po over 22 days q.d. In kind it is functional. The note with it: 528 h. The essentials: as §1
Data set [19] has as its system Mus musculus. The data set is described as follows: Toxicity in mouse xenografted with TPR-Met expressing NIH/3T3 up to 100 mg/kg, po over 22 days q.d. The arrangement: dose 100 mg/kg, route oral. In kind it is organism-based, NIH3T3. The conditions noted are these: in vivo, 528 h. The essentials: as §1
The species named for a further data set is Homo sapiens. The data set is described as follows: Plasma protein binding in human at 5 ug/ml. The conditions noted are these: read-out: PPB (converted).
The nature of data set [20]: Plasma protein binding in mouse at 5 ug/ml. The class given is ADME, cell-free. The conditions noted are these: read-out: PPB (converted). The essentials: as §3
A short description of data set [21]: Clearance in Sprague-Dawley rat at 0.25 mg/kg, iv in DMSO vehicle. The class given is ADME, organism-based. Also on record: dose 0.25 mg/kg, route intravenous. The conditions noted are these: in vivo. The essentials: as §5
Data set [22] can be described thus: Volume of distribution at steady state in Sprague-Dawley rat at 0.25 mg/kg, iv in DMSO vehicle. The class given is ADME, organism-based. Also on record: dose 0.25 mg/kg, route intravenous. The note with it: in vivo, read-out: Vdss. The essentials:
as §5

The nature of data set [23]: Half life in Sprague-Dawley rat at 0.25 mg/kg, iv in DMSO vehicle. The class given is ADME, organism-based. Also on record: dose 0.25 mg/kg, route intravenous. The note with it: in vivo. The essentials: as §5

Usually IC50 stands for the concentration that gives 50% inhibition. Read a high IC50 as weaker potency in that assay. For the compound `COc1ccc2c(OCc3nnc4ccc(-c5cc(F)cc(F)c5)nn34)ccnc2c1`, the IC50 is > 50 µM at Cytochrome P450 3A4 [1] and 8.3 µM on Cytochrome P450 3A4 [2].

With `COc1ccc2c(OCc3nnc4ccc(-c5cc(F)c(F)c(F)c5)nn34)ccnc2c1`, the IC50 in data set [3] was determined as 0.005 µM; on Cytochrome P450 3A4 [1] it was 29 µM; against Cytochrome P450 3A4 [2], 2 µM. Further, the IC50 shift at CYP3A4 was 14.

On to `COc1ccc2c(OCc3nnc4ccc(-c5ccc(F)c(F)c5)nn34)ccnc2c1`, for which the figures for the half-maximal inhibitory concentration (IC50) against Cytochrome P450 3A4 [1] and at Cytochrome P450 3A4 [2] were > 50 µM and 6.4 µM, respectively.

For `COc1cnc2c(NCc3nnc4ccc(-c5cc(F)c(F)c(F)c5)nn34)ccnc2c1`, the concentration for half-maximal inhibition (IC50) on Cytochrome P450 3A4 [1] is > 50 µM; on Cytochrome P450 3A4 [2], 16 µM.

With `COc1cnc2c(NCc3nnc4ccc(-c5ccc(F)c(F)c5)nn34)ccnc2c1`, the figures for the 50% inhibitory concentration (IC50) against Cytochrome P450 3A4 [1] and on Cytochrome P450 3A4 [2] were > 50 µM and 9.1 µM, respectively.

As to `COc1ccc2c(O[C@H](C)c3nnc4ccc(-c5ccccc5)nn34)ccnc2c1`, the IC50 on Cytochrome P450 3A4 [1] amounted to 18 µM; on Cytochrome P450 3A4 [2] it was 8.9 µM.

With `COc1ccc2c(NCc3nnc4ccc(-c5ccccc5)nn34)ccnc2c1`, the IC50 in data set [3] was 1.37 µM; at Cytochrome P450 3A4 [1], > 50 µM; against Cytochrome P450 3A4 [2], 50 µM. Moreover, the IC50 shift on CYP3A4 is > 1.

As a reminder, the AUC(0-t) is the area under the concentration-time curve up to a stated or last time point. Higher therefore signals high exposure. As usually defined, the microsomal CLint is the rate of metabolic loss divided by the concentration. Lower therefore signals greater metabolic stability. One may read the clearance as the rate of elimination divided by the concentration. Usually half-life stands for how long it takes for the measured level to halve. A low value points to rapid decline. By AUC(0-inf) is commonly meant total exposure, with the tail of the curve extrapolated. A higher AUC(0-inf) goes with high exposure. The bioavailability is dose-corrected exposure relative to a reference, in per cent. Read a low bioavailability as poor availability. Usually Ki stands for the dissociation constant of the complex between target and ligand, obtained from inhibition or displacement. Lower therefore signals tighter binding. In general, EC90 refers to the point of the concentration-response curve where the effect stands at 90%. A low value points to an effect from little substance. A word on the inhibition in vivo: it is the percentage by which the read-out fell short of the control. Low values mean a weak effect, high ones a strong effect. The term ED50 denotes the dose that gives a 50% effect, or the effect in half of the subjects. As for `COc1cnc2c(NCc3nnc4ccc(-c5cc(C)ns5)nn34)ccnc2c1`, the AUC(0-t) at 24 h in data set [4] came out at 0.43 µM·h; in [5], 4.7 µM·h. The results for the IC50 on Cytochrome P450 3A4 [1] and at Cytochrome P450 3A4 [2] were > 50 µM and 26 µM, respectively. Besides, the values for the microsomal CLint in data set [6], in data set [7] and in data set [8] were 59 µL/min/mg, 60 µL/min/mg and 24 µL/min/mg, respectively. Besides, the fraction unbound at 5 ug/ml was 0.007 in data set [9] and 0.025 in the data set listed under Homo sapiens. Besides, in data set [10], the clearance is 3.08 mL/min/kg. For the same compound, the Vd in [11] was found to be 0.303 L/kg. In [12], this compound had a half-life of 1.76 h. Also, in data set [13], the AUC(0-inf) stood at 3500 ng·h/mL. Also, in data set [14], the bioavailability worked out at 30.5%. In addition, the inhibition constant Ki in data set [15] stood at 1.6 µM. In addition, the Activity result in the data set with Heart and with Mus musculus [19] was “Non-toxic” each time. Further, the 90% effect concentration (EC90) in the data set filed under Mus musculus [16] worked out at 1.8 µM; in the data set filed under Mus musculus [17] it was 0.136 µM. Besides, the inhibition in vivo at 30 mg/kg with Mus musculus [18] is > 50%. The compound further came in with a 50% effective dose (ED50) in the data set with NIH3T3 of 3.3 mg/kg. The same compound returned an ED90 in the data set on NIH3T3 of 22 mg/kg.

On to `COc1ccc2c(SCc3nnc4ccc(-c5ccccc5)nn34)ccnc2c1`, for which the IC50 in [3] was > 6.67 µM; at Cytochrome P450 3A4 [1], 4.5 µM; on Cytochrome P450 3A4 [2], 7 µM. In addition, the IC50 shift at CYP3A4 was determined as 0.64.

In the case of `COc1ccc2c(OCc3nnc4ccc(-c5cc(C)ns5)nn34)ccnc2c1`, the 50% inhibitory concentration (IC50) was 17 µM against Cytochrome P450 3A4 [1] and 4.8 µM against Cytochrome P450 3A4 [2].

Consider `COc1cnc2c(NCc3nnc4ccc(-c5cc(F)cc(F)c5)nn34)ccnc2c1`, for which the IC50 on Cytochrome P450 3A4 [1] was > 50 µM; on Cytochrome P450 3A4 [2], 29 µM. Moreover, the intrinsic metabolic clearance (microsomal CLint) amounted to 53 µL/min/mg in [6], 49 µL/min/mg in [7] and 47 µL/min/mg in [8]. Besides, the fraction unbound at 5 ug/ml in data set [9] was 0.002; in data set [20] it was 0.023; in the data set filed under Homo sapiens, 0.008. Also, the clearance in data set [21] was 0.717 mL/min/kg. Besides, in data set [22], the Vd stood at 0.201 L/kg. In [23], this compound showed a half-life of 3.84 h. In data set [13], this compound came in with an AUC(0-inf) of 31100 ng·h/mL. The bioavailability in [14] is 62%. The compound further showed an inhibition constant Ki in data set [15] of 0.2 µM.

With `COc1ccc2c(O[C@@H](C)c3nnc4ccc(-c5ccccc5)nn34)ccnc2c1`, the half-inhibitory concentration (IC50) at Cytochrome P450 3A4 [1] was 14 µM; at Cytochrome P450 3A4 [2], 3.9 µM.
